# Laboratory results as given in ChEMBL document CHEMBL1132236, “Synthesis and pharmacology of the baclofen homologues 5-amino-4-(4-chlorophenyl)pentanoic acid and the R- and S-enantiomers of 5-amino-3-(4-chlorophenyl)pentanoic acid” (J Med Chem, 1999).
# The source made the active and inactive calls. No cut-off for these calls is given here.
# Columns and labels:
# [1] = target: GABA-A receptor; anion channel; experiment: Inhibition of [3H]muscimol binding to Gamma-aminobutyric acid A (GABA-A) receptor of rat brain membranes; assay type: cell membranes, Membrane
# Method in brief: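 Male Sprague-Dawley rat brain synaptic membranes, washed repeatedly, resuspended at 1 mg/mL in 50 mM Tris-HCl pH 7.4. Incubated with 10 nM [3H]muscimol for 1 h at 20 °C, competitor 10^-10 to 10^-3 M. Nonspecific binding defined with 1 mM GABA. GF/B filtration, liquid scintillation counting.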
# Cavia porcellus [2] = species: Cavia porcellus; experiment: The compound was tested for inhibition of electrically evoked muscle contractions in isolated longitudinal guinea pig ileum muscle; assay type: functional
# Method in brief: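 Guinea pig ileum longitudinal muscle strips with myenteric plexus (Paton–Zar) held in Krebs-bicarbonate gassed 5% CO2/95% O2 at 37 °C. After 60 min equilibration, stimulated at 0.1 Hz, 5 ms, 100 V. Isometric contractions recorded, inhibition taken relative to maximal inhibition. EC50 fitted with Hill equation. 20–30 min recovery between curves. At least four preparations from two animals.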
# GABA B receptor = GABA B receptor (Rattus norvegicus, UniProt O88871+Q9Z0U4); experiment: Displacement of [3H]GABA from Gamma-aminobutyric acid type B receptor; assay type: protein-complex assay
# GABA B receptor, sequence (Q9Z0U4 whole entry): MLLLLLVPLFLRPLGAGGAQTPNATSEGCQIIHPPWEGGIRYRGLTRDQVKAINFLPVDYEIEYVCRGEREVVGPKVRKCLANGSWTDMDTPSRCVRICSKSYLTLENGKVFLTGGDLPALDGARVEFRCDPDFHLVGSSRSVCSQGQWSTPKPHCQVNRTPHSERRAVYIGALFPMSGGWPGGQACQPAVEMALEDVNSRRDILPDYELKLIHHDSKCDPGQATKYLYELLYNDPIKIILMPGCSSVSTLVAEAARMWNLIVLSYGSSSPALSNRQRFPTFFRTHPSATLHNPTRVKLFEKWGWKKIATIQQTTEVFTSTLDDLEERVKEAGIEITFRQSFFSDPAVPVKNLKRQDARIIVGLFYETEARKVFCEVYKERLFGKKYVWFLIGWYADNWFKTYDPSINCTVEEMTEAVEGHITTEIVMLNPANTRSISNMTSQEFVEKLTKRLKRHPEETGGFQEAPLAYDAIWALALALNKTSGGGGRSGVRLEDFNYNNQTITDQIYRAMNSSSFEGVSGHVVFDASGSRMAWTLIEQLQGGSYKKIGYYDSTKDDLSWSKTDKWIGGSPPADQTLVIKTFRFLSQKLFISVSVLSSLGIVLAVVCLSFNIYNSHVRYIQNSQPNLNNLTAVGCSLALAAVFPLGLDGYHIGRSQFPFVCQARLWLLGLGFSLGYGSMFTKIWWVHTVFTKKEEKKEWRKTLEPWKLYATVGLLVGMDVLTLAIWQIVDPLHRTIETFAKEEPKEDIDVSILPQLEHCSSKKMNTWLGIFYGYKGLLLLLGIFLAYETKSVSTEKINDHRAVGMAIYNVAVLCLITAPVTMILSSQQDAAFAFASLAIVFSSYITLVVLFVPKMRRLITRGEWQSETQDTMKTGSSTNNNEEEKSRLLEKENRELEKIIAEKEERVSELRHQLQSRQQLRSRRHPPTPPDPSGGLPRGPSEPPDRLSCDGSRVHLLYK
# GABA B receptor, sequence (O88871 whole entry): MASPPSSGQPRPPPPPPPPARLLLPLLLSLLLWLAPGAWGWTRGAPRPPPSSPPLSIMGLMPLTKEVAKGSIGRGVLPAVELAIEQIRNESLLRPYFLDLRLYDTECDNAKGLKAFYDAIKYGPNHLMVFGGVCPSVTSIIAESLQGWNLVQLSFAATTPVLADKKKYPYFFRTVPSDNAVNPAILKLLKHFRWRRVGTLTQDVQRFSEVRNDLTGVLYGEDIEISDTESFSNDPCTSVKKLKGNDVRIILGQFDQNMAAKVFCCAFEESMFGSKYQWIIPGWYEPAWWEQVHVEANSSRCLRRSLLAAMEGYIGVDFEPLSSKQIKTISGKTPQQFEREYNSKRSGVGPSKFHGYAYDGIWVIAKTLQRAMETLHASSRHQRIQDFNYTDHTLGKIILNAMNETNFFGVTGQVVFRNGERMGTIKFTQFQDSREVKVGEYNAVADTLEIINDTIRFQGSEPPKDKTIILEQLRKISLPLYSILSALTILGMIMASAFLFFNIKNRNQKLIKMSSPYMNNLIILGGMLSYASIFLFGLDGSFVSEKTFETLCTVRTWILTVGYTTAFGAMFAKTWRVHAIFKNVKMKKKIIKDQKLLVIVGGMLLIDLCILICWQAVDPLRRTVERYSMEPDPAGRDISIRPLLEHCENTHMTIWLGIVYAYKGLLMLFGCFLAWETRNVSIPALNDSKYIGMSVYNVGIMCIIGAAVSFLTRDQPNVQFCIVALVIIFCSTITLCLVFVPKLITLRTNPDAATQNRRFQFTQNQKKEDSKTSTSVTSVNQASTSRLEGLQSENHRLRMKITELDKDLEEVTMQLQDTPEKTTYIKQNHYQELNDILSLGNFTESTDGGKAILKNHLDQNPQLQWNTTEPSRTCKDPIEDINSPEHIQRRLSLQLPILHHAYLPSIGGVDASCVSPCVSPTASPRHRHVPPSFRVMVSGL
# Method in brief: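 Rat brain synaptic membranes (male Sprague-Dawley), washed repeatedly in 5 mM Tris-HCl pH 7.1. 0.5 mg protein incubated with 50 nM [3H]GABA plus 20 µM isoguvacine in 50 mM Tris-HCl pH 7.4 with 2.5 mM CaCl2, 45 min at 24 °C. GF/B filtration, scintillation counting.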
# Cavia porcellus [3] = species: Cavia porcellus; experiment: Sensitivity towards CGP-35348 in isolated longitudinal guinea pig ileum muscle; sensitive; assay type: functional
# Cavia porcellus [4] = species: Cavia porcellus; experiment: Sensitivity towards CGP-35348 in isolated longitudinal guinea pig ileum muscle; Sensitive; assay type: functional
Compound,IC50 [1],EC50 (Cavia porcellus [2]),IC50 (GABA B receptor),Sensitivity (Cavia porcellus [3]),Sensitivity (Cavia porcellus [4])
NC[C@@H](CC(=O)O)c1ccc(Cl)cc1,> 100 µM,3300 µM,–,–,–
NCC[C@@H](CC(=O)O)c1ccc(Cl)cc1,> 100 µM,310 µM,> 0.14 µM,inactive,–
NC[C@H](CC(=O)O)c1ccc(Cl)cc1 [ARBACLOFEN],> 100 µM,11 µM,–,–,Active
NCC(CCC(=O)O)c1ccc(Cl)cc1 (stereo unspecified),> 100 µM,> 3000 µM,> 0.14 µM,–,–
NCC[C@H](CC(=O)O)c1ccc(Cl)cc1,> 100 µM,11 µM,7.4 µM,–,inactive
